Experimental data reported in ChEMBL document CHEMBL1961794, “Regulation of circadian behaviour and metabolism by synthetic REV-ERB agonists” (Nature, 2012).

How the values were obtained:
Mus musculus [1] = assay: Change in total plasma cholesterol in diet-induced obese mice over 30 days at 100 mg/kg ip; type: functional, organism-based; parameters: dose 100 mg/kg; details: C57BL/6
Mus musculus [2] = assay: Change in plasma NEFA (non-esterified fatty acids) in diet-induced obese mice over 30 days at 100 mg/kg ip; type: functional, organism-based; parameters: dose 100 mg/kg; details: C57BL/6
Mus musculus [3] = assay: Change in plasma insulin in diet-induced obese mice over 30 days at 100 mg/kg ip; type: functional, organism-based; parameters: dose 100 mg/kg; details: C57BL/6
Mus musculus [4] = assay: Change in plasma leptin in diet-induced obese mice over 30 days at 100 mg/kg ip; type: functional, organism-based; parameters: dose 100 mg/kg; details: C57BL/6
Mus musculus [5] = assay: Change in plasma IL-6 in diet-induced obese mice over 30 days at 100 mg/kg ip; type: functional, organism-based; parameters: dose 100 mg/kg; details: C57BL/6
[6] = target: T1, Nuclear receptor subfamily 1 group D member 1 (Homo sapiens, UniProt P20393); assay: Increased REV-ERB-alpha LBD dependent repressor activity in HEK293 cell reporter assay; type: cell-based; details: read-out: IC50
T1 sequence (P20393 whole entry): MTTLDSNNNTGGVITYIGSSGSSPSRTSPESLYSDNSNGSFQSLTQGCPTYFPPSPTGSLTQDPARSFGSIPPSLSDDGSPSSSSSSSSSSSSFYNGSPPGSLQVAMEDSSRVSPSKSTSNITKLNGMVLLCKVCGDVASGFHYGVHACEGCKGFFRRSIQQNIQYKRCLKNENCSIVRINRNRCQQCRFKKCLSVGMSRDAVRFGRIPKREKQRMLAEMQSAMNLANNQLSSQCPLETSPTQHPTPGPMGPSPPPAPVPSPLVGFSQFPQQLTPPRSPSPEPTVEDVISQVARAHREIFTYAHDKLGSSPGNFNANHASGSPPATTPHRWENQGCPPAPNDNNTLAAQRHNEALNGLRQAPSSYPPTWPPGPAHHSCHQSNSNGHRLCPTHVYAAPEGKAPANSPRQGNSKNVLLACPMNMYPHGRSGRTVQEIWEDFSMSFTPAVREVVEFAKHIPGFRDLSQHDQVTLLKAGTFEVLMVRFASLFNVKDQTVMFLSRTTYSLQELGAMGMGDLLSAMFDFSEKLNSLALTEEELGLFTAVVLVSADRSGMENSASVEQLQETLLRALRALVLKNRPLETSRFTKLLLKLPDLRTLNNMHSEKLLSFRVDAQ

[7] = target: T1, Nuclear receptor subfamily 1 group D member 1; assay: REV-ERB-alpha mediated transcriptional suppression at Bmal1 promoter in HEK293 cell reporter assay; type: functional, cell-based
[8] = Decrease in Srebf1 gene expression; type: functional; details: Mus musculus, Liver
[9] = Toxicity in CL57BL6 mice after 7 days treatment at 100 mg/kg b.i.d in hematology screen; type: organism-based, C57BL/6; parameters: dose 100 mg/kg; details: mouse, in vivo, 168 h
Outline: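 Vehicle-controlled C57Bl6 mice dosed chronically at 100 mg/kg b.i.d. for 7 days. Complete blood count: WBC, neutrophil, lymphocyte, monocyte, eosinophil and basophil counts and percentages; RBC, Hb, HCT, MCV, MCH, MCHC, RDW, platelet count and MPV. Mean ± s.e.m., n=6.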

Structure (SMILES)	Plasma cholesterol (Mus musculus [1]) [%]	Plasma NEFA (Mus musculus [2]) [%]	Plasma insulin (Mus musculus [3]) [%]	Plasma leptin (Mus musculus [4]) [%]	Plasma IL-6 (Mus musculus [5]) [%]	IC50 [6]	IC50 [7]	ED50 [8] [mg/kg]	Toxicity [9]
CCOC(=O)N1CCC(CN(Cc2ccc(Cl)cc2)Cc2ccc([N+](=O)[O-])s2)C1 (centres undefined) [SR9009]	-47	-23	-35	-80	-72	–	–	–	–
CCCCCNC(=O)N1CCC(CN(Cc2ccc(Cl)cc2)Cc2ccc([N+](=O)[O-])s2)C1 (centres undefined) [SR9011]	–	–	–	–	–	790 nM (agonist)	620 nM (agonist)	67	Not Toxic
